Experimental data from ChEMBL document CHEMBL1142954, “Metabolically stabilized benzothiazoles for imaging of amyloid plaques” (J Med Chem, 2007).

What was measured:
[1] = Displacement of [3H]PIB from human A-beta-40 peptide
Method in brief: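 Competition binding against [3H]PIB using precipitated synthetic Aβ(1-40) peptide aggregates. Ki derived from competition data.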

[2] = Lipophilicity, log P of the compound; assay type: physicochemical; details: octanol/water
Method in brief: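 Octanol–PBS partition (log Poct/PBS) measured on the N-11C-labeled radiotracers.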

[3] = test system: Plasma; assay: Metabolic stability in Balb/C mouse plasma assessed as radioactivity; assay type: ADME, cell-free
[4] = test system: Mus musculus; assay: Ratio of drug uptake in iv dosed Balb/C mouse brain at 2 to 30 mins; assay type: ADME, organism-based; details: in vivo
Method in brief: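 Wild-type mice received the 11C-labeled tracers i.v. Brain uptake was measured as %ID/g at 2 and 30 min post-injection, and the 2 min/30 min ratio was taken. Means ± sd, n = 4-5.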

Row | SMILES | Ki [1] | logP [2] | t1/2 [3] | Ratio [4]
1 | [11CH3]Nc1ccc(-c2nc3cc(F)ccc3s2)cc1Br | 1.3 nM | 4.18 | 7.2 min | 2.5
2 | [11CH3]Nc1ccc(-c2nc3cc(F)ccc3s2)cc1 | 12.4 nM | 3.27 | 6.8 min | 2.5
3 | Cc1cc(-c2nc3cc(F)ccc3s2)ccc1N[11CH3] | 8.4 nM | 2.93 | 14.3 min | 6.3
4 | [11CH3]Nc1ccc(-c2nc3cc(F)ccc3s2)cc1Cl | 3.4 nM | 2.81 | 22.1 min | 9.8
5 | Cc1cc(-c2nc3ccccc3s2)ccc1N[11CH3] | 4.4 nM | 3.36 | 7.5 min | 2.8
6 | [11CH3]Nc1ccc(-c2nc3ccccc3s2)cc1F | 6.8 nM | 3.05 | 8.4 min | 3.1
